According to ChEMBL document CHEMBL1250478 (J Med Chem, 2010):
The source made the active and inactive calls. No cut-off for these calls is given here.

Assays:
Plasmodium falciparum [1] = assay: Antiplasmodial activity against chloroquine-resistant Plasmodium falciparum Dd2 early trophozoites infected in NMRI mice (Mus musculus) RBC assessed as inhibition of hemozoin formation at 10 nM after 24 hrs by microscopic analysis; assay type: functional, organism-based
Outline: (§1)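 D6 and Dd2 cultures synchronized to ring stage with 5% sorbitol, suspended at 1% hematocrit and exposed to drug (from 1 mM stock) for 24 h at 37 °C under 5% O2/5% CO2/90% N2. Giemsa-stained smears examined by microscopy for hemozoin, parasitemia and parasite morphology.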

Plasmodium falciparum [2] = assay: Antiplasmodial activity against chloroquine-sensitive Plasmodium falciparum D6 early trophozoites infected in NMRI mice (Mus musculus) RBC assessed as inhibition of hemozoin formation at 10 nM after 24 hrs by microscopic analysis; assay type: functional, organism-based
Outline: (§2)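 Ring-stage D6 parasites synchronized with 5% sorbitol, suspended at 1% hematocrit and drug added from 1 mM stock. Incubated 24 h at 37 °C under 5% O2/5% CO2/90% N2 alongside a no-drug control. Giemsa-stained smears were used for parasitemia and for microscopic examination of hemozoin and parasite morphology.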

Plasmodium falciparum [3] = assay: Inhibition of hemozoin formation in early trophozoites of chloroquine-sensitive Plasmodium falciparum D6 infected in RBC assessed as enlarged digestive vacuole at 100 nM after 24 hrs by microscopic analysis; assay type: functional, organism-based; outline: as §2
Plasmodium falciparum [4] = assay: Antiplasmodial activity against chloroquine-sensitive Plasmodium falciparum D6 early trophozoites infected in NMRI mice (Mus musculus) RBC assessed as inhibition of hemozoin formation at 50 nM after 24 hrs by microscopic analysis; assay type: functional, organism-based; outline: as §2
Plasmodium falciparum [5] = assay: Antiplasmodial activity against chloroquine-resistant Plasmodium falciparum Dd2 early trophozoites infected in NMRI mice (Mus musculus) RBC assessed as inhibition of hemozoin formation at 50 nM after 24 hrs by microscopic analysis; assay type: functional, organism-based; outline: as §1
Mus musculus = assay: Toxicity in NMRI mouse at 30 mg/kg, po administered as single dose; assay type: organism-based; parameters: dose 30 mg/kg, route oral; details: in vivo
Plasmodium berghei [6] = assay: Antiplasmodial activity against Plasmodium berghei infected in NMRI mice (Mus musculus) assessed as parasitaemia level at 30 mg/kg, perorally administered as single dose measured after 3 days relative to control; assay type: functional; details: route oral
Outline: (§3)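 P. berghei blood diluted in saline to 10^8 parasitized erythrocytes/mL; 0.2 mL given i.v. to groups of 3 female NMRI mice (controls 5). Compounds dosed at 10 ml/kg either once on day 1 (oral gavage or subcutaneous) or orally at 4, 24, 48, 72 h post-infection. Parasitemia read by FACS on 100,000 RBCs from tail blood on day 3 (single dose) or day 4 (quadruple dose). Activity = % reduction versus control mean. Survival monitored to 30 days.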

Plasmodium berghei [7] = assay: Antiplasmodial activity against Plasmodium berghei infected in NMRI mice (Mus musculus) assessed as survival rate at 30 mg/kg, perorally administered as single dose; assay type: functional; details: route oral; outline: as §3
Plasmodium berghei [8] = assay: Antiplasmodial activity against Plasmodium berghei infected in NMRI mice (Mus musculus) assessed as survival rate at 30 mg/kg, perorally administered as 4 consecutive doses measured post last dose; assay type: functional; details: route oral; outline: as §3
Plasmodium berghei [9] = assay: Antiplasmodial activity against Plasmodium berghei infected in NMRI mice (Mus musculus) assessed as parasitaemia level at 30 mg/kg, perorally administered as 4 consecutive doses measured after 3 days post last dose relative to control; assay type: functional; details: route oral; outline: as §3
Plasmodium falciparum [10] = assay: Antiplasmodial activity against synchronized chloroquine-resistant Plasmodium falciparum Dd2 infected in NMRI mice (Mus musculus) RBC assessed as inhibition of hemozoin formation at 100 nM after 24 hrs by colorimetric analysis; assay type: functional, organism-based
Outline: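 Sorbitol-synchronized D6 and Dd2 cultures at 1% hematocrit were drug-treated for 24 h at 37 °C. Parasites were freed by freeze-thaw and saponin/Triton lysis buffer (37 °C, 30 min). Hemozoin was pelleted at 215,000 g, washed with acetone and PBS, then dissolved in 0.2 N NaOH. Heme was quantified by A400 (ε 91,000 cm-1M-1) per parasitized erythrocyte. Baseline was taken from 0 h culture.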

Plasmodium berghei [11] = assay: Antiplasmodial activity against Plasmodium berghei infected in NMRI mice (Mus musculus) assessed as survival rate at 30 mg/kg, subcutaneously administered as single dose; assay type: functional; details: route subcutaneous; outline: as §3
Plasmodium berghei [12] = assay: Antiplasmodial activity against Plasmodium berghei infected in NMRI mice (Mus musculus) assessed as parasitaemia level at 30 mg/kg, subcutaneously after 3 days relative to control; assay type: functional; details: route subcutaneous; outline: as §3
Plasmodium falciparum [13] = assay: Antiplasmodial activity against synchronized chloroquine-sensitive Plasmodium falciparum D6 infected in NMRI mice (Mus musculus) RBC assessed as inhibition of hemozoin formation at 10 nM after 24 hrs by colorimetric analysis; assay type: functional, organism-based
Outline: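 D6 cultures synchronized with sorbitol, held at 1% hematocrit, drug-treated 24 h at 37 °C. Parasites freeze-thawed, then lysed 30 min at 37 °C in saponin/Triton X-100 buffer. Hemozoin pelleted at 215,000 g, washed with acetone and PBS, dissolved 2 h in 0.2 N NaOH. Heme read at A400 (ε 91,000 cm-1M-1) and expressed per parasitized erythrocyte. A 0 h culture gave the baseline.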

Plasmodium berghei [14] = assay: Antiplasmodial activity against Plasmodium berghei infected in NMRI mice (Mus musculus) assessed as parasitaemia level at 46 mg/kg, perorally administered as 4 consecutive doses measured after 4 days post last dose relative to control; assay type: functional; details: route oral
Plasmodium berghei [15] = assay: Antiplasmodial activity against Plasmodium berghei infected in NMRI mice (Mus musculus) assessed as survival rate at 46 mg/kg, perorally administered as 4 consecutive doses measured post last dose; assay type: functional; details: route oral; outline: as §3

For Clc1ccc2c(NCCCN3CCC(NC(c4ccccn4)c4ccccn4)CC3)ccnc2c1 [DM-1157], the inhibition (Plasmodium falciparum [1]) was “Active”, the inhibition (Plasmodium falciparum [2]) was “Active” and the inhibition (Plasmodium falciparum [3]) was “Active”. The inhibition (Plasmodium falciparum [4]) was “Active”, the inhibition (Plasmodium falciparum [5]) was “Active” and the Activity (Mus musculus) was “Non-toxic”. For the same molecule, the Activity (Plasmodium berghei [6]) was 94%, the Survival (Plasmodium berghei [7]) was 7 days and the Survival (Plasmodium berghei [8]) was 27 days. For the same molecule, the Activity (Plasmodium berghei [9]) was >99.9%, the inhibition (Plasmodium falciparum [10]) was “Active” and the Survival (Plasmodium berghei [11]) was 9 days. The Activity (Plasmodium berghei [12]) was 99.3%, the inhibition (Plasmodium falciparum [13]) was “Active” and the Activity (Plasmodium berghei [14]) was >99.9%. The Survival (Plasmodium berghei [15]) was 30 days.
